# TDP2 absorb = blocks human TDP2 phosphodiesterase activity; O95551; recombinant TDP2, T5PNP hydrolysis, p-nitrophenol absorbance 415 nm; inhibition, % at 12.8 µM; 370,000 tested, 0.34% active;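 active means inhibition above the mean of all tested compounds plus 3 SD, set per campaign, cut at about 25% in these data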
#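 Assay system: Recombinant human TDP2 | Quantity: 120 nM TDP2 per well | Incubation: 2 h at 37 °C | Signal: Epi absorbance | Evaluation: Percent inhibition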
# TCR-CD3 inh = inhibitors of human TCR-CD3 interaction; TAMRA-labeled TCR probe fluorescence, biochemical; inhibition, % at 9.4 µM; 360,000 tested, 0.37% active; in the data active means inhibition above about 19%;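 further: recombinant mutant TCR 2C K166C tagged with TAMRA read by polarization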
# PAD4 inh = inhibitors of human PAD4. inhibition, % at 6.36 µM. Q9UM07. 330,000 tested, 0.41% active. AID 485272. recombinant PAD4, RCA probe fluorescence polarization;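 active means percent inhibition above a cutoff equal to the mean of all tested compounds plus 3 SD, cut at about 15% in these data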
# SIAE inh = inhibitors of human sialic acid acetylesterase SIAE; Q9HAT2; 370,000 tested, 0.69% active; SIAE FP-Rh probe binding, fluorescence polarization; inhibition, % at 9.66 µM; AID 1053197;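 active means inhibition above a cutoff: mean of compounds within the control limits plus 3 SD of those, cut at about 17% in these data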
# ABHD4 inh = ABHD4 (mouse) inhibition, primary FP screen | 370,000 tested, 0.54% active | AID 720543 | Q8VD66 | purified mABHD4, FP-Rh probe fluorescence polarization | inhibition, % at 8.92 µM;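 active means inhibition exceeding the mean over every tested compound plus 3 SD, cut at about 30% in these data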
#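 Material: mouse ABHD4 enzyme, wild type; Benchmarks: S159A mutant high control, sample median low control; Buffer or medium: HEPES pH 7.0, NaCl, Pluronic buffer; Signal: fluorescence polarization; Read-out: percent inhibition of probe binding, normalized to plate controls; Timing: pre-incubation 45 min, probe exposure 60 min, at 25 °C; Dosing: 8.92 µM, single dose.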
# HTRA1 inhibitor = blocks human HTRA1 serine peptidase. 340,000 tested, 0.5% active. recombinant HTRA1, FP-rhodamine activity-based probe, fluorescence polarization. AID 504803. inhibition, % at 5.96 µM; in the data active means inhibition above about 36%
# Target sequence (Q92743 whole entry, looked up): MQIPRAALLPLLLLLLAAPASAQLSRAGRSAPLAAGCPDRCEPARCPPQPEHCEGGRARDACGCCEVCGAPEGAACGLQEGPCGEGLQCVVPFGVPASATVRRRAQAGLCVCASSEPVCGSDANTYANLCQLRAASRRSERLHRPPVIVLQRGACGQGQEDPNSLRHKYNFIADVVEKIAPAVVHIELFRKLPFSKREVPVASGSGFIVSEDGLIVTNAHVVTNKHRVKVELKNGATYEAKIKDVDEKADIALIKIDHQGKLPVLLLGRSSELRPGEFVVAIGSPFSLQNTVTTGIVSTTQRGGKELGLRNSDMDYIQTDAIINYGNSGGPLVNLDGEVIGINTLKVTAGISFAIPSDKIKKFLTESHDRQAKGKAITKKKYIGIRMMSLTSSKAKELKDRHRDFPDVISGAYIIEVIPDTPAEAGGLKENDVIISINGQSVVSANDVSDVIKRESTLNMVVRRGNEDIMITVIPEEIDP
# PAD4 FP conf = confirmation of human PAD4 inhibitors. inhibition, % at 6.36 µM. recombinant PAD4, RCA probe fluorescence polarization. 1,200 tested, 28% active. shares compounds with PAD4 inh. AID 488796;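 active means mean inhibition across replicates above the hit cutoff set by the earlier primary screen, cut at about 15% in these data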;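 further: inhibitors block active-site labeling by the probe so polarization falls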
# A number is an active result; . = inactive; / = not tested or not shown; + = active, no number. Compounds with a hit are over-represented: about 2% of the library has one in this group of screens.
SMILES,TDP2 absorb,TCR-CD3 inh,PAD4 inh,SIAE inh,ABHD4 inh,HTRA1 inhibitor,PAD4 FP conf
Cc1ccc2[nH]c3nc(N/N=C/c4cccc(O)c4)nnc3c2c1,.,.,.,.,.,.,/
C(=Nc1ccc(N2CCOCC2)cc1)c1c[nH]c2ccccc12,.,.,17,.,.,.,.
CC(=O)C1=C(c2cccc([N+](=O)[O-])c2)N(C(C)=O)n2c(C)nnc2S1,.,.,18.5,.,.,.,23.2
COc1ccc(N(CC(=O)NCCC2=CCCCC2)S(=O)(=O)c2c(C)[nH]c(=O)[nH]c2=O)cc1,.,.,.,.,.,.,/
Nn1c(SCC(=O)Nc2nccs2)nnc1-c1cc(-c2ccc(Cl)cc2)n[nH]1,.,/,/,.,.,/,/
COC(=O)c1[nH]c(=O)c2ccccc2c1O,/,/,31,/,/,.,.
COc1ccc(/C=C/C(=O)c2ccc(OC)cc2OC)cc1,.,.,.,.,.,.,/
CCCSc1nnc(Sc2nnnn2-c2ccccc2)s1,.,.,35,.,.,.,20
CN(C)CCN(Cc1ccccc1)c1ccnc(N(C)C)c1C#N,.,.,.,.,.,.,/
CCN(CC)CCN(C(=O)c1ccc2ncsc2c1)c1nc2cc3c(cc2s1)OCO3,.,.,22.2,.,.,.,.
CCCCCNc1ncnc2c(C)[nH]nc12,.,.,/,.,.,/,/
Cc1c(C#N)c(N)nc2c3c(sc12)NC(=O)CC3c1ccc(Cl)cc1 (centres undefined),.,.,.,.,.,.,/
COc1ccc(C(=O)Nc2ccccc2C(=O)NC2CC2)c(OC)c1OC,.,.,/,.,.,.,/
N#Cc1cc(-c2ccccc2)[nH]c1-c1nccc2ccccc12,.,.,21.9,.,.,.,.
CC(c1ccc(O)cc1)c1cn(C)c2ccccc12 (centres undefined),.,/,/,.,.,/,/
COc1ccc(C=Nn2c(-c3n[nH]c4c3CCC4)n[nH]c2=S)cc1OCc1ccccc1,.,/,/,.,.,/,/
O=C(N/N=C/c1cc(Br)cc(Br)c1O)c1ccncc1,.,.,.,.,.,/,/
Cc1ccc(NC(=O)c2cccc(NC3=NC4CS(=O)(=O)CC4S3)c2)cc1 (centres undefined),.,.,.,.,.,.,/
Cc1cc(Br)cn2c(CC(C)(C)C)c(-c3cccc(Cl)c3)nc12,.,.,/,.,.,/,/
CCCCCC(O)CCCC(=O)O (centres undefined),.,.,/,.,.,.,/
C=CCn1c(SCC(=O)N2CCCC2=O)nc2sc(CC)cc2c1=O,.,.,32.8,.,.,.,.
CC(=O)C[C@H](O)CC(=O)[C@H]1OC(=O)CC/C=C\Cc2ccccc21,.,.,22,.,.,.,.
CCOC(=O)c1ccc(S(=O)(=O)Nc2nc3cc(S(=O)(=O)NC4=NCCCCC4)ccc3s2)cc1,.,.,29.0,.,.,.,26.0
CN(C)c1ccc(/C=C/CNC[C@H]2O[C@@H](n3ccc(N)nc3=O)[C@H](O)[C@@H]2O)cc1,.,.,/,.,.,.,/
CC(C)(C)NC(=O)Cn1nnc(-c2ccc(OCc3c(F)cccc3Cl)cc2)n1,.,.,.,.,.,.,/
SMILES,TDP2 absorb,TCR-CD3 inh,PAD4 inh,SIAE inh,ABHD4 inh,HTRA1 inhibitor,PAD4 FP conf
Cc1ccc(C(=O)NCc2ccc(Cl)cc2)cc1S(=O)(=O)N1CCCCC1,.,.,.,.,.,.,/
Cn1c(SCc2ccc(F)cc2)nnc1-c1cnccn1,.,.,.,.,.,.,/
Cc1ccc(-n2nc(C)c3c2OC(N)=C(C#N)C3c2cccs2)cc1 (centres undefined),.,.,41.1,.,.,.,.
CCn1c(SCc2c(F)cccc2F)nc2sc3c(c2c1=O)CCCC3,.,/,/,.,.,/,/
O=c1[nH]c(Sc2ccc([N+](=O)[O-])cc2[N+](=O)[O-])nc2ccccc12,.,.,43.9,.,.,.,19.1
COCc1cc(C)nc(SCC(=O)Nc2ccc3c(c2)n(C)c(=O)n3C)c1C#N,.,.,196.8,.,.,.,.
CNC(=O)c1c(C)[nH]c(=S)c(C#N)c1-c1ccco1,.,.,26,.,.,.,.
CN(C)C(CNC(=O)c1cc2ccccc2o1)c1ccco1 (centres undefined),.,.,88.1,.,.,.,.
Cc1ccc(-c2nc3sc(C#N)c(N)n3c(=O)c2C#N)cc1,.,.,62,.,.,.,.
CCCN1CCN(CCCNC(=O)C2CCN(c3nnc(-n4c(C)ccc4C)s3)CC2)CC1,.,.,17.5,.,.,.,.
O=C(CCc1ccccc1)NC1(Cc2ccccc2)CCN(CCCc2ccccc2)C1=O (centres undefined),.,.,.,.,.,.,/
COc1ccc(C2=CC(c3ccc(OC)c(OC)c3)NC(=S)N2)cc1 (centres undefined),.,.,49,.,.,.,56
CCOC(=O)c1c(-c2ccc(OC)cc2)csc1NC(=O)CSc1ccccc1,.,.,19.9,.,.,.,.
CCC(=O)Nc1ccccc1C(=O)C(=O)Nc1ccccc1,.,.,19.9,.,.,.,.
COc1ccc(OC)c(N(C)S(=O)(=O)c2ccc3c(c2)N(C(C)=O)CCO3)c1,.,.,18,.,.,.,.
COc1cc(/C=C2\CCCc3c2nc2ccccc2c3C(=O)O)cc(Br)c1O,.,.,.,.,.,.,/
COc1cc(/C=C2/C(=O)N(c3cccc(Br)c3)N=C2C)cc(OC)c1O,.,.,27.3,.,.,.,.
CC(C)Cn1c(N)c(C(=O)COC(=O)Cc2cccs2)c(=O)n(C)c1=O,.,.,46.5,.,.,.,.
COCCCn1c(=S)[nH]c2c(sc3ccccc32)c1=O,.,.,18.4,.,.,.,.
CCN1C(=O)[C@@H]2C(C(=O)c3cnccn3)=NN[C@@H]2C1=O,.,.,19.6,.,.,.,.
CCCCCc1ccc(NC(=O)O[C@@H]2CC[C@@]34CCCN3C(=O)CCC[C@H]4C2)cc1,.,/,/,.,.,/,/
Cc1c2ccccc2nc2ccccc12,.,.,.,.,.,.,/
CCCc1c(O)nc(SCCN(CCC)CCC)[nH]c1=O,.,.,48.1,.,.,.,.
CCCCNC(=O)c1ccccc1SCC(=O)NC1CCCCCCC1,.,.,.,.,.,.,/
COc1ccc(/C=C(\C#N)C(=O)NCCc2ccccc2)cc1OCc1ccccc1,.,.,.,.,.,.,/
COc1ccc(NC(=S)NC(NC(=O)/C=C/c2ccccc2)C(Cl)(Cl)Cl)cc1 (centres undefined),.,.,.,.,.,.,/
Cc1ccc(-c2nn(-c3ccccc3)cc2/C=C2\SC(=S)N(CC(=O)O)C2=O)cc1,.,.,15,.,.,.,.
Nc1cc2nsnc2cc1Br,92.0,.,77.7,.,.,.,53.0
CCN1C=C(Cc2ccccc2C)C2=C(C1)C(c1ccccc1C)C(C#N)=C(N)O2 (centres undefined),.,.,17.3,.,.,.,.

# Screening results from PubChem.
